Compounds with a hit are over-represented: about 3.3% of the library has one in this group of screens.
C2C12 statin – suppressors of simvastatin-induced myotoxicity in C2C12 myotubes | ATP luminescence, 48 h; scaled: DMSO 0, geranylgeraniol control 100 | rescue of ATP level, % at 7.49 µM | 0.78% of 330,000 active | AID 602340;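 active = mean ATP rescue above about 67%, or every replicate alone reaching that limit, limit read from the data, passing the limit was not always enough; inconclusive = no clear call, values can overlap the other calls; inactive = mean under the limit and some replicate under it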;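 also: myotubes were challenged with 10 µM simvastatin during compound exposure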
E-sel inducer – induces E-selectin expression in human endothelial cells; P16581; HUVEC E-selectin immunofluorescence imaging; normalized: neutral wells 0, TNF-alpha wells 100; activation, % at 7.58 µM; 0.37% of 260,000 active; AID 686992;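 active = mean E-selectin-positive cell signal at least 10% of the positive control, reached in at least 60% of replicates, without over 20% cell loss; inconclusive = no rule given, readout overlaps actives, possibly toxicity-flagged; inactive = the rest, including those meeting only one limit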
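Test system: HUVEC; input: 3,000 HUVEC/well; measured by: immunofluorescence imaging; read-out: % PE-positive cells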
PglD DTNB – PglD (C. jejuni) enzyme inhibition | inhibition, % at 12.5 µM | AID 602405 | purified PglD enzyme, DTNB colorimetric CoA detection | 0.098% of 360,000 active; in the data active = inhibition above about 16%, passing the limit was not always enough; inconclusive = no clear call, values can overlap the other calls
Xi reactivation – X-chromosome reactivation activator; XiGFP mouse fibroblasts, % GFP-positive cells imaging, 3 d; cells co-treated with 5-aza-dC sensitizer; scaled so ellipticine positive control = 100%; 0.055% of 360,000 active; AID 743238; activation, % at 7.58 µM;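 active = mean normalized replicate activation at least 10% and every replicate at or above 10%; inconclusive = only one of the two criteria met; inactive = mean below 10% and not all replicates reach 10%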;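 also: 0% = median of on-plate neutral control wells and 100% = ellipticine 6 µM median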
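Assay system – SV40-immortalized XiGFP fibroblast cells, line 68-5-11 · Buffer or medium – DMEM supplemented with 5-aza-dC as sensitizing agent · Dosing – one concentration, pinned · Benchmarks – positive control ellipticine, 6 µM final · Times – 3 days compound exposure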
DENV2 CPE rescue – inhibitors of DENV2 cytopathic effect; DENV2-infected cells, cytopathic effect rescue, plate reader; 1.7% of 350,000 active; CPE inhibition, % at 9.99 µM; in the data active = CPE inhibition above about 20%, passing the limit was not always enough; inconclusive = no clear call, values can overlap the other calls; tested in BHK-21 cells;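 also: 0% = median of neutral control wells and 100% = median of positive control wells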
FGF22 binding – binders of recombinant human FGF22 by thermal shift | Q9HCT0 | SYPRO orange fluorescence; percent of sucrose octasulfate shift, DMSO zero | activity (Tm shift, normalised), % at 9.99 µM | 1.5% of 340,000 active;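 active = mean Tm shift, scaled 0 neutral to 100 positive control, at about 1.3% or above, every replicate too, limit read from the data; inconclusive = no clear call, values can overlap the other calls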
Target sequence (Q9HCT0 whole entry, looked up): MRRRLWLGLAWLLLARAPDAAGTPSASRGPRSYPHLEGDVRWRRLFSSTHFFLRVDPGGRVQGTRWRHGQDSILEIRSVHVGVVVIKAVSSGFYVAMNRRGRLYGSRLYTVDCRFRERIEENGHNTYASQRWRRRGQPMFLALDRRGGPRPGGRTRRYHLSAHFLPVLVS
Numbers without * were called inactive; ? = inconclusive; nt = no result given.

SMILES | C2C12 statin | E-sel inducer | PglD DTNB | Xi reactivation | DENV2 CPE rescue | FGF22 binding
Cc1noc(C)c1NC(=O)Nc1ccc2c(c1)C(=O)N([C@H](C)CO)C[C@@H](C)[C@@H](CN(C)Cc1ccc(Cl)c(Cl)c1)OCCCC[C@H](C)O2 | nt | -0.1 | -2.6 | 0.2 | 9.1 | -0.5
O=C(c1ccc(NS(=O)(=O)c2cccc3cccnc23)cc1)N1CCOCC1 | nt | nt | 3.4 | nt | nt | nt
O=C(NN1C(=O)c2ccccc2C1=O)C1CCCCC1 | 99.6* | nt | 3.6 | nt | nt | nt
Cc1ccc(NC(=O)O/N=C/c2ccc(F)cc2)cc1 | -11.8 | 0.1 | -7.7 | -0.1 | 4.8 | 0.2
CCCNC(=O)N1CC2(CN(CC3CCOCC3)C2)c2c([nH]c3cc(OC)ccc23)[C@H]1CO | nt | 0.0 | nt | 0.1 | -0.4 | 0.1
CCSc1nnc(CSc2ncccn2)n1C | nt | 7.7 | nt | -0.1 | 0.8 | 43.5*
COC(=O)CSc1nc(C2CC2)cc(C(F)(F)F)c1C#N | 99.0* | nt | -0.4 | nt | nt | nt
Cc1ccc(C(=O)C2C(c3ccc(-c4ccccc4[N+](=O)[O-])o3)NC(=O)NC2(O)C(F)(F)F)cc1 (stereo not given) | nt | nt | 1.0 | nt | nt | nt
C[C@H](CO)N1C[C@H](C)[C@@H](CN(C)Cc2ccc3c(c2)OCO3)OCCCC[C@H](C)Oc2ccc(N(C)C)cc2C1=O | nt | 0.0 | nt | -0.1 | 124.1* | nt
Cc1ccc(CN2CCN(Cc3cccn3-c3ccccn3)CC2CCO)cc1 (stereo not given) | nt | nt | nt | 0.5 | 11.5 | 0.3
O=C(CN1C(=O)/C(=C\c2ccco2)SC1=S)Nc1ccc(O)cc1C(=O)O | 96.1* | -0.1 | -2.2 | 0.1 | -3.8 | nt
Nc1ccc(C(=O)NN2C(=O)[C@H](Cl)C2c2ccc(Cl)cc2)cc1 (stereo not given in full) | nt | 0.5 | nt | 0.2 | 8.7 | 1.6*
CCN(CC)C(=O)C(=O)c1cccn1-c1cccc(OC)c1C#N | 9.1 | -0.1 | -11.4 | 0.0 | -7.9 | 45.2*
C[C@H](CO)N1C[C@H](C)[C@@H](CN(C)CC2CCCCC2)OCCCC[C@H](C)Oc2ccc(NC(=O)Nc3cccc4ccccc34)cc2C1=O | nt | 1.9 | 10.4 | -1.1 | -24.7 | 1.5*
S=C(NCC(c1cccnc1)N1CCOCC1)NC1CCCCC1 (stereo not given) | 14.2 | nt | -6.3 | 0.4 | -2.0 | 0.1
C[C@@H]1CN([C@@H](C)CO)C(=O)Cc2cc(NC(=O)Cc3ccccc3)ccc2O[C@H]1CN(C)S(=O)(=O)c1cccs1 | -34.8 | 0.0 | 3.3 | -0.2 | -3.4 | -0.3
O=C(Nc1ccccc1)NC1(C(=O)NCCCN2CCOCC2)CCCCC1 | 101.9* | -0.7 | 3.6 | nt | nt | nt
CCOCC(=O)NC1CCc2cc(OC)c(OC)c(OC)c2-c2ccc(SC)c(=O)cc21 (stereo not given) | nt | 0.1 | nt | 2.5 | -7.7 | 43.2*
CCN1/C(=C2\SC(=S)N(Cc3ccccc3)C2=O)Sc2ccccc21 | nt | -2.1 | nt | 0.6 | 6.1 | -0.1
O=C1CN(Cc2ccc(F)cc2)C[C@@H]2[C@@H](c3ccc(-c4cccnc4)cc3)[C@@H](CO)N12 | nt | 0.0 | nt | 0.1 | 2.4 | nt
CCCN1C[C@H](C)[C@H](OC)CN(C)C(=O)c2cc(NC(=O)CC(F)(F)F)ccc2OC[C@H]1C | nt | -0.1 | nt | 0.2 | -3.6 | -0.2
COc1ccc(S(=O)(=O)N2CCC3(CC2)CN(Cc2ccccc2OC)[C@@H](CO)c2[nH]c4cc(OC)ccc4c23)cc1 | nt | -0.6 | nt | 0.0 | 7.8 | 0.0
CCCCCCCCN1C(=O)[C@H](CC(=O)NCCC(C)C)C[C@@]2(C(=O)OCC)CCCC=C12 | nt | nt | nt | 0.5 | 20.1* | 0.1

Assay outcomes (PubChem BioAssay)
